This is a sample that favours compounds with a hit; in the whole collection about 2.9% have one here.
IMP-1 inhibitor: inhibitors of Pseudomonas aeruginosa IMP-1 metallo-beta-lactamase. hit rate 0.45% among 290,000. inhibition, % at 5.6 µM. purified IMP-1, nitrocefin hydrolysis, epi-absorbance fluorescence;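 active = inhibition above the mean plus 3 SD of all compounds in the same screening run, cut at about 4.5% in these data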;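 note: 0% = IMP-1 with DMSO and 100% = DMSO wells lacking enzyme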
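Assay system: purified IMP-1; Quantity: IMP-1 0.2 nM before substrate addition; Medium: HEPES buffer pH 7.1 with ZnSO4 and Brij 35; Incubation: 15 min enzyme–compound preincubation, then 25 min nitrocefin reaction, 25 °C; Signal: fluorescence quenching readout, ex 480/em 530 nm; Controls: DMSO with and without IMP-1; Repeats: singlicate testing.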
Mot1-301 SUMO: inhibitors of SUMOylation pathway: yeast Mot1-301 growth rescue; growth rescue, % at 18.8 µM; AID 2716; hit rate 1% among 320,000; S. cerevisiae Mot1-301 growth rescue, ATP luminescence, 38.5C; percent above DMSO median, 100 means doubled;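 active = every valid replicate shows activation above 250% relative to neutral control wells; inactive = the rest, any valid replicate at or below 250%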;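 note: OY570 slx delta 5 strain wells were the positive control but not used for scaling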
SUMO HTRF inh: inhibitors of human SUMOylation (UBC9); P63279; HTRF SUMOylation assay, SAE1/SAE2 + UBC9, in vitro; AID 2006; inhibition, % at 35 µM; hit rate 0.36% among 290,000; in the data active = inhibition above about 50%, passing the limit was not always enough
Target sequence (P63279 whole entry, looked up): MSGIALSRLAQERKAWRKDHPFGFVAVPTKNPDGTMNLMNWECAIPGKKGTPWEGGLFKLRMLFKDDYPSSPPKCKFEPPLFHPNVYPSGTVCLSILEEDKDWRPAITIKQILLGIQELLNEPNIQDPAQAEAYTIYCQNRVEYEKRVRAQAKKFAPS
VIM-2 inh: blocks Pseudomonas aeruginosa VIM-2 metallo-beta-lactamase; purified VIM-2, nitrocefin hydrolysis, epi-absorbance fluorescence; inhibition, % at 5.6 µM; hit rate 0.89% among 290,000; AID 1527;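 active = inhibition above the mean of all tested compounds plus 3 SD, cutoff set per screening run, cut at about 7.5% in these data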;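 note: red hydrolysis product quenches plate fluorescence so inhibitors raise well fluorescence; 0% = enzyme with DMSO and 100% = DMSO without enzyme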
DNA FID counter: counter-screen for HCV NS3 helicase inhibitors: DNA intercalator displacement; AID 1845; inhibition, % at 7.9 µM; hit rate 0.17% among 290,000; DNA fluorescent intercalator displacement, fluorescence; in the data active = inhibition above about 37%;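 note: 0% = vehicle and 100% = reference compound; higher means more ethidium bromide displaced from hairpin DNA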
NALP1 inh: NALP1 inhibition; S. cerevisiae NALP1/ASC/caspase-1 growth, X-gal OD620, 72 h; inhibition, % at 10 µM; hit rate 0.61% among 280,000; AID 2071; in the data active = inhibition mostly above about 24%, no sharp cut-off; inactive = mostly below about 32%
Starred values were filed as active, the others as inactive; nt = not tested or not shown.

SMILES | IMP-1 inhibitor | Mot1-301 SUMO | SUMO HTRF inh | VIM-2 inh | DNA FID counter | NALP1 inh
Cn1cc(/C=C2\SC(=O)NC2=S)c2ccccc21 | 5.3* | nt | -8 | 4 | 0 | 9
O=C(O)C1C2CCC(O2)C1C(=O)Nc1cccc(Cl)c1 (stereo not drawn) | -2 | 93 | 8 | -2 | 2 | 17
O=C(Nc1nncs1)c1cc(-c2ccncc2)nc2ccc(Cl)cc12 | -4 | -7 | 5 | -5 | -5 | 27*
O=C(Nc1ccccc1)c1ccc2ccccc2n1 | -3 | -10 | -6 | 0 | -11 | 12
C[C@H](NC(=O)c1ccccc1Cl)C(=O)OC(C(=O)Nc1cc(C(F)(F)F)ccc1Cl)c1ccccc1 (stereo partly drawn) | -5 | 110 | -22 | -1 | -8 | 35*
COc1cc(CNCc2ccccn2)ccc1OCc1ccccc1Cl | 0 | 10 | 10 | 3 | 10 | 39
O=C(c1cc2ccccc2o1)N1CCN=C1SCc1cccnc1 | -1 | 8 | 21 | 9.4* | -9 | 0
CC(=O)N1CCC2(CC1)CC(=O)c1cc(OCC(=O)N3CCOCC3)ccc1O2 | 1 | -13 | 27 | -1 | -7 | -3
CN(Cc1ccccn1)C(=O)C1CCC(=O)N(Cc2cccc(F)c2)C1 (stereo not drawn) | -2 | 13 | 9 | 1 | -5 | 12
COc1ccc(Nc2c3c(nc4ccc(C)cc24)CCC3)cc1 | -3 | -30 | 6 | 9.1* | -4 | 11
O=S(=O)(c1ccc2c(c1)OCCO2)N1CCC(n2nnc3cc(C(F)(F)F)ccc32)CC1 | 6.9* | 86 | 6 | 0 | -7 | 6
NS(=O)(=O)c1ccc(-c2ccc(/C=N/NC(=O)c3ccc([N+](=O)[O-])cc3)o2)cc1 | -2 | 311* | 24 | -2 | 2 | 15
O=C(O)c1cccc(S(=O)(=O)N2CCCC(c3nc4c(nnn4Cc4ccc(F)cc4)c(=O)[nH]3)C2)c1 (stereo not drawn) | 1 | 288 | -9 | 0 | -15 | -4
O=C1Nc2c(Br)cccc2C1=O | nt | 16 | nt | nt | nt | nt
c1ccc(COc2cccc(CNCc3ccccn3)c2)cc1 | -4 | 2 | 0 | 8.2* | 10 | 7
CC(=O)c1cccc(OCC(O)CNCCc2ccc(Cl)cc2)c1 (stereo not drawn) | -1 | -14 | 14 | 0 | 3 | 14
O=C(O)C(Cc1ccccc1)N1C(=O)c2cccc3cccc(c23)C1=O (stereo not drawn) | -3 | -8 | 4 | 9.4* | -31 | -12
CCOC(=O)C1C(=O)C(C(C)=O)C(=O)CC1CC(C)SCC (stereo not drawn) | -2 | 17 | 1 | -3 | -23 | 44*
CC(=O)Nc1ccc(S(=O)(=O)Oc2cccc(/C=C3\SC(N)=NC3=O)c2)cc1 | -1 | -6 | 50* | -3 | -1 | -66
COc1ccc(C(=O)NCCS(=O)(=O)N2CCc3ccccc3C2)cc1 | nt | 530* | nt | nt | nt | nt
O=C(COc1ccc2c3c(c(=O)oc2c1)CCCC3)NCc1ccccn1 | -2 | 11 | 5 | 7.8* | -40 | -4
CCOC(CNC(=O)c1cccn2c(=O)c3cc(Cl)ccc3nc12)OCC | -2 | 66 | -6 | -3 | -13 | 23
COc1cccc(NC(=O)c2cc3cccc(OC)c3o/c2=N\O)c1 | -3 | -9 | 5 | 0 | -12 | 4
O=C(O)CC(CP(=O)(c1ccccc1)c1ccccc1)C(=O)O (stereo not drawn) | -1 | -4 | -3 | -1 | 0 | 18
CC1CCCCC1NC(=S)Nc1ccc(Cl)cc1Cl (stereo not drawn) | -4 | 19 | -3 | -3 | -8 | 5
SMILES | IMP-1 inhibitor | Mot1-301 SUMO | SUMO HTRF inh | VIM-2 inh | DNA FID counter | NALP1 inh
COc1ccccc1CNC(=O)CN(c1ccc(C)cc1)S(=O)(=O)c1c(C)noc1C | -1 | 0 | 13 | -1 | -55 | 1
CC(C(=O)O)N1C(=O)/C(=C/C=C/c2ccco2)SC1=S (stereo not drawn) | 5.8* | 6 | 84* | -2 | -7 | -7
COc1ccc(Br)cc1/C=c1\sc2nc(-c3ccco3)nn2c1=O | nt | 17 | 52* | nt | nt | 0
O=[N+]([O-])c1c(Nc2ccccn2)cc(Cl)c2nonc12 | -5 | -24 | 93* | -2 | 8 | nt
Cc1ccc(C2c3c(C)nn(-c4ccc([N+](=O)[O-])cc4)c3N=C3C(=O)Nc4ccccc4N32)cc1 (stereo not drawn) | -2 | -7 | 19 | -4 | -1 | 4
CC(=O)Nc1ccc(NC(=O)C(C)OC(=O)CSCc2cccc(Cl)c2)cc1 (stereo not drawn) | nt | -3 | nt | nt | nt | nt
O=C1C(=O)N(C/C=C/c2ccccc2)c2ccccc21 | 0 | -15 | 10 | 2 | -3 | 11
CCc1cc(=O)oc2cc(OCC(=O)NCc3ccccn3)ccc12 | -2 | 8 | 2 | 1 | -15 | 13
C[C@@H](CN1C(=O)C(=O)NC[C@@H]1Cc1ccc(O)cc1)NC(=O)Cc1ccccc1 | 13* | 3 | 0 | -1 | -1 | 2
COC(=O)c1ccccc1NC1OC(=O)c2ccccc21 (stereo not drawn) | -4 | 19 | 0 | -3 | 3 | 16
C#CCOCCOCCOCCNc1nc(N2CCN(C(=O)[C@H]([C@@H](C)CC)n3cc([C@@H](N)CO)nn3)CC2)nc(N2CCN(C(=O)[C@H](Cc3ccc(O)cc3)n3cc([C@@H](N)CC(C)C)nn3)CC2)n1 | -2 | -6 | 3 | -1 | 41* | -19
O=P(O)(O)c1ccccc1OCCOCCOc1ccccc1P(=O)(O)O | -3 | 702 | 0 | 23* | -4 | 10
CCN(c1ccccc1)S(=O)(=O)c1cc(C(=O)OC(C)C(=O)Nc2ccc3c(c2)OCCO3)ccc1C (stereo not drawn) | -1 | -12 | 19 | 1 | -12 | 11
Oc1ccc(Cl)cc1CNc1cccc2cccnc12 | 0 | -7 | 66* | 3 | 4 | 10
CN(CCNC(=O)CN1CCN(Cc2ccccc2Cl)C1=O)Cc1ccccc1 | -5 | 3 | -7 | -3 | 5 | 45*
Cc1cc2c3c(c1)C1(C(=O)N3C(C)(C)CC2C)C(C#N)=C(N)Oc2cc(O)ccc21 (stereo not drawn) | -2 | -15 | -38 | -4 | -32 | -6
Cc1cc(NCc2ccccn2)nc2ccccc12 | 3 | 1 | 12 | -2 | -6 | 16
CC(=O)/C(N=Nc1ccc(C(=O)O)cc1)=C(\C)O | -3 | -4 | 15 | -1 | 0 | 43*
Cc1ccc(C)c(NC(=O)CN(C)C(=O)[C@@H](NC(=O)c2ccc(C(C)(C)C)cc2)C(C)C)c1 | -5 | 387 | -17 | -2 | -17 | 25
COc1ccc(S(=O)(=O)NCC2CCCO2)c(Cl)c1Cl (stereo not drawn) | 9.2* | -8 | 12 | -1 | -4 | 16
Cc1[nH]c(=S)c(C#N)c(C)c1C(=O)Nc1ccccc1 | -3 | 26 | 21 | -4 | 1 | -5
Cc1ccc(N2C(=O)C3C4C=CC(C4)C3C2=O)cc1 (stereo not drawn) | -1 | -22 | 6 | 1 | 0 | 20
Cc1ccc(-c2nnn(CC(=O)Nc3cccc4cccnc34)n2)o1 | -3 | 353* | 15 | -2 | -15 | 16

Compound activity from PubChem.
